Reference: ChEMBL document CHEMBL1138035, “Antitumor agents. 250. Design and synthesis of new curcumin analogues as potential anti-prostate cancer agents” (J Med Chem, 2006)

Legend:
PC-3 [1] = assay: Cytotoxicity against human PC3 cell line; format: functional, cell-based
LNCaP [2] = assay: Cytotoxicity against human LNCaP cell line; format: functional, cell-based
[3] = biological target: T1, Androgen receptor (Homo sapiens) (UniProt P10275); assay: Antiandrogenic activity against human PC3 cell line transfected with wild-type AR by AR transactivation assay in presence of […] at 5 uM; format: functional, cell-based; settings: PC-3
T1 sequence (whole entry): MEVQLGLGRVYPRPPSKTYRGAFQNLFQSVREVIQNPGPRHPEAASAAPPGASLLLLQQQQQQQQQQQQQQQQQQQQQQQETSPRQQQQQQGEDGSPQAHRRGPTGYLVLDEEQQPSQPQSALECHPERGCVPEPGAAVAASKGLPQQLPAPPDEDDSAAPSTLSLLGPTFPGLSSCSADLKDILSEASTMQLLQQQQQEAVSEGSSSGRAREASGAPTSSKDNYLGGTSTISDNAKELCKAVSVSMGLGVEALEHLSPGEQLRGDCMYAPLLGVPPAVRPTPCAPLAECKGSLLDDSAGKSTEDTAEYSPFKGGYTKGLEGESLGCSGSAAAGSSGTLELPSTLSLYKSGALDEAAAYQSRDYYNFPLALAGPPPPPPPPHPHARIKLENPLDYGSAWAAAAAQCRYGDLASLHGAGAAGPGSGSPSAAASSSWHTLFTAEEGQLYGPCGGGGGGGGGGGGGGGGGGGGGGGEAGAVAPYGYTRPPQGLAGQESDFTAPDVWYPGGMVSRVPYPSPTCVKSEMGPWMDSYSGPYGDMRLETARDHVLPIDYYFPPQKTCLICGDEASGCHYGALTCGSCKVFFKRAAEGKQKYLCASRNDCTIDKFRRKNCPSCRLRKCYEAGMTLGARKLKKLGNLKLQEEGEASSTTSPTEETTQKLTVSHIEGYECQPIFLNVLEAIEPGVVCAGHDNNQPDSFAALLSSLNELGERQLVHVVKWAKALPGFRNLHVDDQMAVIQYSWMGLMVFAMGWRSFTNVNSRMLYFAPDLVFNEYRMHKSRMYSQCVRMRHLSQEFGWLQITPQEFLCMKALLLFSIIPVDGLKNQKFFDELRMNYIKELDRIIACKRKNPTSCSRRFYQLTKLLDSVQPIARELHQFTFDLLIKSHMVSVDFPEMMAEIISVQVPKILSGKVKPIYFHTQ
In short: (§1)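 PC-3 host cells (no functional AR), kept in DMEM with 10% fetal calf serum and antibiotics, were plated 24 h before transfection. They were transfected for 5 h (SuperFect) with wild-type AR plasmid pSG5AR, MMTV-luciferase reporter and pRL-SV40 control, then moved to DMEM with 10% charcoal-stripped serum. After 24 h, cells got 1 nM DHT plus compound for 24 h. Dual-luciferase signal was normalized to the internal control and given as % of DHT-only.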

[4] = biological target: T1, Androgen receptor (Homo sapiens); assay: Antiandrogenic activity against human LNCaP cell line by AR transactivation assay in presence of […] at 5 uM; format: functional, cell-based
In short: (§2)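 LNCaP cells (endogenous mutant AR), kept in RPMI with 10% fetal calf serum and antibiotics, were plated 48 h before transfection. They were transfected for 5 h (SuperFect) with MMTV-luciferase reporter plus pRL-SV40 internal control, then moved to RPMI with 10% charcoal dextran-stripped serum. After 24 h, cells got 1 nM DHT plus compound for 24 h. Read-out was dual luciferase normalized to the internal control, as % of DHT-alone transactivation.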

PC-3 [5] = assay: Inhibition of growth of human PC3 cell line at 20 ug/ml; format: functional
In short: (§3)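 Growth assay in human prostate cancer cells (LNCaP in RPMI, PC-3 in DMEM, each with 10% fetal calf serum and antibiotics). Cells were exposed to compound for 2 days. Value is % inhibition of cell growth at 20 μg/ml. Variation between replicate experiments was ≤5%.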

[6] = biological target: T1, Androgen receptor (Homo sapiens); assay: Antiandrogenic activity against human LNCaP cell line by AR transactivation assay in presence of […] at 3 uM; format: functional, cell-based; in short: as §2
[7] = biological target: T1, Androgen receptor (Homo sapiens); assay: Antiandrogenic activity against human PC3 cell line transfected with wild-type AR by AR transactivation assay in presence of […] at 3 uM; format: functional, cell-based; settings: PC-3; in short: as §1
LNCaP [8] = assay: Inhibition of growth of human LNCaP cell line at 20 ug/ml; format: functional; in short: as §3
[9] = Homo sapiens, PC-3, read-out: IC50

Row | Compound | IC50 (PC-3 [1]; [9]) [µM] | IC50 (LNCaP [2]) [µM] | also measured
1 | CCOC(=O)CCC(F)(C(=O)/C=C/c1ccc(OC2CCCCO2)c(OC)c1)C(=O)/C=C/c1ccc(OC2CCCCO2)c(OC)c1 (stereo not given) | 6.3 | 7.3 | –
2 | COc1cc(/C=C/C(O)=C/C(C)=O)ccc1O | 8 | 6.2 | –
3 | COc1cc(OC)c(OC)cc1/C=C/C(=O)/C=C(O)/C=C/c1cc(OC)c(OC)cc1OC | 2.4 | 2.9 | –
4 | CCO/C(O)=C/C=C(C(=O)/C=C/c1ccc(OC)c(OC)c1)C(=O)/C=C/c1ccc(OC)c(OC)c1 | 1 | 0.2 | Activity [3]: 40%; Activity [4]: 6%
5 | Cc1cc(/C=C/C(=O)/C=C(O)/C=C/c2ccc(O)c(C)c2)ccc1O | – | 1.8 | IC50 (PC-3 [1]; pc-3): 4.8 µM
6 | COc1cc(OC)c(OC)cc1/C=C/C(O)=C/C(C)=O | 10.5 | 12.5 | –
7 | COc1cc(/C=C/C=C/C(=O)/C=C(O)/C=C/C=C/c2ccc(O)c(OC)c2)ccc1O | 10.6 | 4.4 | –
8 | COc1ccc(/C=C/C(=O)C(C)(F)C(=O)/C=C/c2ccc(OC)c(OC)c2)cc1OC | 4.6 | 6.4 | –
9 | CCOC(=O)CC/C(C(C)=O)=C(O)\C=C\c1ccc(O)c(OC)c1 | 43.7 | 51.5 | –
10 | CCOC(=O)CCC(F)(C(=O)/C=C/c1ccc(O)c(OC)c1)C(=O)/C=C/c1ccc(O)c(OC)c1 | 9.8 | 6.3 | –
11 | COc1ccc(/C=C/C(O)=C/C(C)=O)cc1OC | 7 | 6.6 | –
12 | COc1ccc(/C=C/C(=O)NC(=O)/C=C/c2ccc(OC)c(OC)c2)cc1OC | > 10 | 2.2 | inhibition at 20 µg/mL (PC-3 [5]): 36%
13 | COc1ccc(/C=C/C(=O)/C=C(O)/C=C/c2ccc(OC)c(C)c2)cc1C | > 27.4 | 7.7 | inhibition at 20 µg/mL (PC-3 [5]): 44%
14 | COc1ccc(/C=C/C(=O)CC(O)/C=C/c2ccc(OC)c(OC)c2)cc1OC (stereo not given) | 18.4 | 17.7 | –
15 | COc1cc(/C=C/C(O)=C/C(=O)/C=C/c2ccc[nH]2)ccc1O | 15.4 | 13.6 | –
16 | COc1ccc(/C=C/C(=O)/C=C(O)/C=C/c2ccc(OC)c(OC)c2OC)c(OC)c1OC | 8.1 | 4.8 | –
17 | COc1cc(/C=C/C(=O)/C=C(O)/C=C/c2ccc(OCC=C(C)C)c(OC)c2)ccc1OCC=C(C)C | > 19.8 | 6.1 | inhibition at 20 µg/mL (PC-3 [5]): 41%
18 | COc1cc(/C=C/C(O)=C/C(=O)/C=C/c2cccs2)ccc1O | 7.7 | 6.3 | –
19 | COc1cc(/C=C/C(=O)/C(C(C)=O)=C(O)/C=C/c2ccc(O)c(OC)c2)ccc1O | 23.4 | 8.8 | –
20 | COc1ccc(/C=C/C(=O)/C=C/c2ccc(OC)cc2OC)c(OC)c1 | 18.7 | 21.8 | –
21 | COc1cc(/C=C/C(=O)/C=C(O)/C=C/c2ccc(OC)c(OC)c2)ccc1O | 6 | 3.3 | –
22 | COc1cc(/C=C/C(O)=C/C(=O)/C=C/c2ccc(CO)o2)ccc1O | 9 | 7.3 | –
23 | COc1cc(OC)c(OC)cc1/C=C/C(=O)/C=C(O)/C=C/c1ccc(OC)c(OC)c1 | 8.2 | 8.6 | –
24 | CCOc1ccc(/C=C/C(=O)/C=C(O)/C=C/c2ccc(OCC)c(OC)c2)cc1OC | 20.3 | 6.5 | –

Row | Compound | IC50 (PC-3 [1]; [9]) [µM] | IC50 (LNCaP [2]) [µM] | also measured
25 | COc1ccc(/C=C/C(=O)C(/C=C/CO)=C(O)/C=C/c2ccc(OC)c(OC)c2)cc1OC | 1.3 | 0.2 | –
26 | COc1ccc(/C=C/C(O)=C/C(C)=O)c(OC)c1OC | 7.8 | 5.8 | –
27 | CCO/C(O)=C/C=C(C(=O)/C=C/c1ccc(OC2CCCCO2)c(OC)c1)C(=O)/C=C/c1ccc(OC2CCCCO2)c(OC)c1 (stereo not given) | 3.1 | 2.6 | Activity [6]: 54%; Activity [7]: 46%
28 | COc1ccc(/C=C/C(O)=C/C(=O)/C=C/c2ccc(OC)c(OC)c2)cc1O | 5.5 | 4.8 | –
29 | CCOC(=O)CC/C(C(=O)/C=C/c1ccc(O)c(OC)c1)=C(O)\C=C\c1ccc(O)c(OC)c1 | 5.1 | 1.5 | Activity [3]: 13%; Activity [4]: 4%
30 | CCOC(=O)CC/C(C(=O)/C=C/c1ccc(OC)c(OC)c1)=C(O)\C=C\c1ccc(O)c(OC)c1 | 6.3 | 2.1 | –
31 | O=C(/C=C(O)/C=C/c1ccc(CO)o1)/C=C/c1ccc(CO)o1 | – | – | inhibition at 20 µg/mL (PC-3 [5]): 37%; inhibition at 20 µg/mL (LNCaP [8]): 37%
32 | COc1ccc(CCC(=O)CC(O)CCc2ccc(OC)c(OC)c2)cc1OC (stereo not given) | – | 10.8 | inhibition at 20 µg/mL (PC-3 [5]): 33%
33 | COc1cc(/C=C/C(=O)/C=C/c2ccc(O)c(OC)c2)ccc1O | 2.4 | 1.4 | –
34 | COc1ccc(/C=C/C(=O)/C=C(O)/C=C/c2ccc(OC)cc2OC)c(OC)c1 | – | 11.8 | inhibition at 20 µg/mL (PC-3 [5]): 45%
35 | CCOC(=O)CC\C(C(=O)/C=C/C=C/c1ccc(O)c(OC)c1)=C(O)/C=C/C=C/c1ccc(O)c(OC)c1 | 6.4 | 3.1 | –
36 | CCNC(=O)/C=C/C(C(=O)/C=C/c1ccc(OC)c(OC)c1)=C(O)\C=C\c1ccc(OC)c(OC)c1 | 1.2 | 0.6 | –
37 | COc1ccc(/C=C/C(O)=C/C(=O)/C=C/c2ccc(OC)c(OC)c2OC)cc1OC | 9.1 | 7.7 | –
38 | COc1cc(/C=C/C(=O)CC(=O)/C=C/c2ccc(O)c(OC)c2)ccc1O [CURCUMIN] | 7.7 | 3.8 | –
39 | CCO/C(O)=C/C=C(C(=O)/C=C/c1ccc(O)c(OC)c1)C(=O)/C=C/c1ccc(O)c(OC)c1 | 11.7 | 7 | –
40 | COc1ccc(/C=C/C(=O)/C=C(O)/C=C/c2ccc(OC)c(OC)c2)cc1OC | 1.1 | 1.3 | –
41 | CCOC(=O)CC/C(C(=O)/C=C/c1ccc(OC2CCCCO2)c(OC)c1)=C(O)\C=C\c1ccc(OC2CCCCO2)c(OC)c1 (stereo not given) | 12.3 | 4.2 | –
42 | COc1ccc(/C=C/C(=O)C(/C=C/C#N)=C(O)/C=C/c2ccc(OC)c(OC)c2)cc1OC | 0.7 | 0.2 | Activity [3]: 68%; Activity [4]: 42%
43 | COc1ccc(/C=C/C(=O)/C=C/c2ccc(OC)c(OC)c2)cc1OC | 3.8 | 3.4 | –
44 | COc1ccc(/C=C/C(O)=C/C(C)=O)cc1O | 6.1 | 5.3 | –
45 | COc1ccc(/C=C/C(=O)/C=C(O)/C=C/c2ccc(OC)c(O)c2)cc1O | 8.6 | 10.9 | –
46 | COc1ccc(/C=C/C(=O)C(C)C(=O)/C=C/c2ccc(OC)c(OC)c2)cc1OC | 3.5 | 5.8 | –
47 | COc1ccc(/C=C/C(O)=C/C(C)=O)c(OC)c1 | 12.3 | 9.9 | –
